Data on 4 molecules can be found in ChEMBL document CHEMBL1126218, “N-(5,5-diacetoxypent-1-yl)doxorubicin: a new intensely potent doxorubicin analogue” (J Med Chem, 1992).

In series [1] the test system is CHO. The series is described as follows: The compound was tested in vitro for growth inhibition of Chinese Hamster Ovary(CHO) cells. The format is functional, cell-based. To be noted: Cricetulus griseus. The essentials:
(§1)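 Exponentially growing CHO cells, or the P-glycoprotein-overexpressing doxorubicin-resistant CHO/DOX subline, were seeded at 1.5 × 10⁴ cells/mL in McCoy's 5A with 10% FCS. They were exposed to at least 7 concentrations (2 × 10⁻¹² to 2 × 10⁻⁵ M) for 6 days at 37 °C. Cells were then formaldehyde-fixed, crystal-violet-stained and counted microscopically. IC50 (50% growth inhibition versus untreated controls) was taken from dose–response curves, mean of duplicates.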

The subject of series [2] is CHO. As to the kind of experiment: The compound was tested in vitro for growth inhibition of subline (CHO/DOX) with acquired resistance to doxorubicin. It counts as functional, cell-based. To be noted: Cricetulus griseus. The essentials: as §1
The test system of series [3] is carboxylate esterase. As to the kind of experiment: Half life period in the absence or presence of pig liver carboxylate esterase at 25 degrees C in aqueous solution of C + esterase (5-fold unit equiv). It counts as ADME. The essentials: (§2)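 Drug at 20 μM in 0.05 M phosphate buffer, pH 7.4, pre-equilibrated, then given porcine liver carboxylate esterase (200 units/mg) at 2, 5, 10 or 20 units per μmol substrate. At 0.25–60 min samples were vortexed and centrifuged, and the supernatant measured for parent drug by C-18 HPLC. Half-life came from pseudo-first-order least-squares regression.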

Series [4] has as its system carboxylate esterase. As to the kind of experiment: Half life period in the absence or presence of pig liver carboxylate esterase at 25 degrees C in aqueous solution of C + esterase (20-fold unit equiv). It counts as ADME. The essentials: as §2
Series [5] deals with carboxylate esterase. As to the kind of experiment: Half life period in the absence or presence of pig liver carboxylate esterase at 25 degrees C in aqueous solution of C + esterase (10-fold unit equiv). The format is ADME. The essentials: as §2
The nature of series [6]: Half life period in the absence or presence of pig liver carboxylate esterase at 25 degrees C in aqueous solution of 0.05 M acetate buffer at pH 4.0. It counts as ADME. To be noted: in vivo. The essentials:
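Drug at 20 μM in 0.05 M acetate buffer, pH 4.0, no enzyme. Aliquots were taken at set times (about 2–250 h) and the parent drug measured by reverse-phase C-18 HPLC (CH3CN–0.05 N acetate pH 4.0, 2:3). Half-life came from linear least-squares regression of pseudo-first-order loss.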

Series [7] is described as follows: Half life period in the absence or presence of pig liver carboxylate esterase at 25 degrees C in aqueous solution of 0.05 M phosphate buffer at pH 7.4. To be noted: 0.05 M phosphate buffer (aqueous solution).
The test system of series [8] is carboxylate esterase. As to the kind of experiment: Half life period in the absence or presence of pig liver carboxylate esterase at 25 degrees C in aqueous solution of C + esterase (2-fold unit equiv). The format is ADME. The essentials: as §2

By IC50 is commonly meant the point on the concentration scale where inhibition reaches its midpoint. Read a high IC50 as weaker potency in that assay. In general, half-life refers to the time needed for the level to fall by half in the phase considered.

“And” between values parts separate entries of the source, which are not always exact repeats. Identical values can stand only once.

Consider `CCCCCNC1CC(OC2CC(O)(C(=O)CO)Cc3c(O)c4c(c(O)c32)C(=O)c2c(OC)cccc2C4=O)OC(C)C1O` (centres undefined), for which the half-inhibitory concentration (IC50) in series [1] came out at 57 nM; in series [2] it was 420 nM.

For the molecule `COc1cccc2c1C(=O)c1c(O)c3c(c(O)c1C2=O)CC(O)(C(=O)CO)CC3OC1CC(NCCCCC(OC(C)=O)OC(C)=O)C(O)C(C)O1.Cl` (centres undefined), the IC50 was found to be 0.4 nM in series [1] and 0.7 nM in series [2]. Further, the half-life was 4 min in series [3]; 0.333 min in series [4]; 1 min in series [5]; 1440 min in series [7]; 27 min in series [8]. Also, the T1/2 in series [6] is > 240 h and 97 h.

In the case of `COc1cccc2c1C(=O)c1c(O)c3c(c(O)c1C2=O)C[C@@](O)(C(=O)CO)C[C@@H]3O[C@H]1C[C@H](N)[C@H](O)[C@H](C)O1` [DOXORUBICIN], the figures for the IC50 in series [1] and in series [2] were 60 nM and 6000 nM, respectively.

For `COc1cccc2c1C(=O)c1c(O)c3c(c(O)c1C2=O)CC(O)(C(=O)CO)CC3OC1CC(NCCCCCOC(C)=O)C(O)C(C)O1` (centres undefined), the values for the IC50 in series [1] and in series [2] were 83 nM and 350 nM, respectively.
